8 compounds from ChEMBL document CHEMBL4033667, “Design, synthesis, and identification of a novel napthalamide-isoselenocyanate compound NISC-6 as a dual Topoisomerase-IIα and Akt pathway inhibitor, and evaluation of its anti-melanoma activity” (Eur J Med Chem, 2017) can be followed below.

The source made the active and inactive calls. No cut-off for these calls is given here.

Series [1] relates to UACC-903. The experiment in a line: Antiproliferative activity against human UACC-903 cells harboring BRAF V600E mutant after 48 hrs by MTT assay. The class given is functional, cell-based. The note with it: UACC-903, 48 h. In outline: (§1)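 MTT viability in melanoma lines grown in DMEM with 10% FBS and pen/strep at 37 °C, 5% CO2. 3000 cells/well, settled overnight, then exposed to compound (0 to 50 µM) in triplicate for 24, 48 or 72 h. MTT (5.0 mg/mL solution) added 3 h before termination. IC50 from non-linear regression (variable slope), mean ± SD.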
In general terms: Formazan colour is commonly taken as a measure of viable cells.

A short description of series [2]: Antiproliferative activity against human A375M cells harboring BRAF V600E mutant after 48 hrs by MTT assay. The class given is functional, cell-based. In outline: as §1
Series [3] has as its system CHL-1. The experiment in a line: Antiproliferative activity against human CHL-1 cells harboring wild type BRAF after 72 hrs by MTT assay. The class given is functional, cell-based. The note with it: CHL-1, 72 h. Put shortly:
as §1

Series [4] has as its system UACC-903. The experiment in a line: Antiproliferative activity against human UACC-903 cells harboring BRAF V600E mutant after 24 hrs by MTT assay. The class given is functional, cell-based. The note with it: UACC-903, 24 h. Put shortly:
as §1

For series [5], the system named is UACC-903. The series can be described thus: Antiproliferative activity against human UACC-903 cells harboring BRAF V600E mutant after 72 hrs by MTT assay. The class given is functional, cell-based. The note with it: UACC-903, 72 h. In outline: as §1
For series [6], the system named is CHL-1. The experiment in a line: Antiproliferative activity against human CHL-1 cells harboring wild type BRAF after 24 hrs by MTT assay. The class given is functional, cell-based. The note with it: CHL-1, 24 h. In outline:
as §1

Series [7] in a line: Antiproliferative activity against human 1205 Lu cells harboring BRAF V600E mutant after 72 hrs by MTT assay. The class given is functional, cell-based. Put shortly: as §1
The test system of series [8] is CHL-1. The experiment in a line: Antiproliferative activity against human CHL-1 cells harboring wild type BRAF after 48 hrs by MTT assay. The class given is functional, cell-based. The note with it: CHL-1, 48 h. In outline:
as §1

Series [9] can be described thus: Antiproliferative activity against human A375M cells harboring BRAF V600E mutant after 24 hrs by MTT assay. The class given is functional, cell-based. Put shortly:
as §1

Series [10] can be described thus: Antiproliferative activity against human 1205 Lu cells harboring BRAF V600E mutant after 24 hrs by MTT assay. The class given is functional, cell-based. In outline:
as §1

Series [11] in a line: Antiproliferative activity against human A375M cells harboring BRAF V600E mutant after 72 hrs by MTT assay. The class given is functional, cell-based. Put shortly: as §1
Series [12] in a line: Antiproliferative activity against human 1205 Lu cells harboring BRAF V600E mutant after 48 hrs by MTT assay. The class given is functional, cell-based. Put shortly: as §1
Series [13] has as its target DNA topoisomerase 2-alpha (Homo sapiens) (UniProt P11388). The experiment in a line: Inhibition of human DNA topoisomerase 2alpha assessed as decrease in relaxation of supercoiled pBR322 DNA at 0.5 to 5 uM after 1 hr by ethidium bromide staining-based agarose gel electrophoresis. In outline:
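Kit-based relaxation assay: supercoiled plasmid DNA with 4 units of human Topo-IIα in assay buffer plus test agent or DMSO at 37 °C (1 h in legend, 30 min in methods). Stopped with 10% SDS, then proteinase K 15 min at 37 °C. Run on 1% agarose 1-2 h, ethidium bromide 2 h, destain 15 min in TAE, UV imaging.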

For series [14], the system named is NHDF. The experiment in a line: Cytotoxicity against human NHDF cells assessed as reduction in cell viability at 5 uM after 48 hrs by MTT assay. The class given is cell-based. Put shortly:
(§2)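 nHDF normal fibroblasts grown in serum-free fibroblast basal medium with growth kit and pen/strep/amphotericin B. Treated 48 h at set concentrations, with viability read by MTT assay.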

Series [15] concerns NHDF. The experiment in a line: Cytotoxicity against human NHDF cells assessed as reduction in cell viability at 2.5 uM after 48 hrs by MTT assay. The class given is cell-based. In outline: as §2

A word on the IC50: it is the midpoint of a concentration-inhibition curve.

Chain of DNA topoisomerase 2-alpha (Homo sapiens) (P11388 whole entry): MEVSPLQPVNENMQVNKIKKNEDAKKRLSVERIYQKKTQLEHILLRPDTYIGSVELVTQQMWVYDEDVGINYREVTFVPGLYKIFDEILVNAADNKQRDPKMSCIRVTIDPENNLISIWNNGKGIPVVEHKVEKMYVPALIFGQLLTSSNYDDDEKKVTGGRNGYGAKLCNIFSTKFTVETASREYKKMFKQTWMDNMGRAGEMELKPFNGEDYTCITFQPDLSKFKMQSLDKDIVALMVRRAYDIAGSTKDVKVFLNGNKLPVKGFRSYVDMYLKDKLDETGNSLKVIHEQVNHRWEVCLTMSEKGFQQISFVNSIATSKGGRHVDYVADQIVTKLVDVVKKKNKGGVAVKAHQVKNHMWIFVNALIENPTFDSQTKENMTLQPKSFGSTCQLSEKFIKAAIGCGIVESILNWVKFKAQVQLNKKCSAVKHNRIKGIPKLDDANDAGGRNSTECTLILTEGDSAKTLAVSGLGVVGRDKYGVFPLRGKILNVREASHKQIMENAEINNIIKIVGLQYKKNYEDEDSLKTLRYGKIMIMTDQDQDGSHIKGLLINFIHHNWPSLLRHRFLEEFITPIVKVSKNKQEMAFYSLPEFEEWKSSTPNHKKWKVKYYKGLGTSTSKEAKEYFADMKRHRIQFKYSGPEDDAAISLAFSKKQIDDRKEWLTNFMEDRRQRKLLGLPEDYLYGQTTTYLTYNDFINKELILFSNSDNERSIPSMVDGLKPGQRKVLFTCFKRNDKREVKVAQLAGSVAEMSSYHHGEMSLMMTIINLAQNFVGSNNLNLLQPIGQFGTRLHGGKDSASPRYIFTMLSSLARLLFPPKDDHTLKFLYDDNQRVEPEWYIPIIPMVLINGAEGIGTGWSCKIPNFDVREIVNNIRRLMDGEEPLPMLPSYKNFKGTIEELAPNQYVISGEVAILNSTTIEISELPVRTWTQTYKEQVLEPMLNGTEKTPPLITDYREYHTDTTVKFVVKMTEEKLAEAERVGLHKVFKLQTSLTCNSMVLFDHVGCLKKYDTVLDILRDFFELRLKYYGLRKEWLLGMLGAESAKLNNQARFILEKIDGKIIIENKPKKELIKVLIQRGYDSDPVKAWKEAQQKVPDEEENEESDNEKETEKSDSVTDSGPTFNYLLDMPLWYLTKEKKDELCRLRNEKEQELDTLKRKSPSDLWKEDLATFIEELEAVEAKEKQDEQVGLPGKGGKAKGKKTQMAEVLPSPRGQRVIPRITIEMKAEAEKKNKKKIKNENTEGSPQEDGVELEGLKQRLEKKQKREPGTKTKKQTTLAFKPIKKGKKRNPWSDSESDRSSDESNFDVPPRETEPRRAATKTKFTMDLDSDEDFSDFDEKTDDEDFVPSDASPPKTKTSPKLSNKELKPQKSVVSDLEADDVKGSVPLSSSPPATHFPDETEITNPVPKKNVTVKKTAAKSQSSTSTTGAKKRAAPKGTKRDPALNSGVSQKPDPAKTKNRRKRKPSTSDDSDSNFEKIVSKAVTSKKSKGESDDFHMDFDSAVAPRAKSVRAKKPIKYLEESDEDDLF

Turning to `N=C(N)[Se]CCN1C(=O)c2cccc3cccc(c23)C1=O`, the IC50 with UACC-903 [1] amounted to 12.8 µM; in series [2], 17.9 µM; with CHL-1 [3], 5.1 µM; with UACC-903 [4], 46.8 µM; with UACC-903 [5] it was 12.1 µM; in the series on CHL-1 [6], 17.9 µM. For the same compound, the IC50 in [7] is 8.2 µM; with CHL-1 [8] it was 5.2 µM; in [9] it was more than 50 µM; in [10], 46.8 µM; in series [11] it was 28.7 µM; in series [12], 11.5 µM.

On to `O=C1c2cccc3cccc(c23)C(=O)N1CCCCN=C=[Se]`, for which the half-maximal inhibitory concentration (IC50) with UACC-903 [1] came out at 9.2 µM; in series [2], 21 µM; in the series on CHL-1 [3] it was 8.9 µM; with UACC-903 [4] it was 13.1 µM; in the series with UACC-903 [5] it was 12 µM; with CHL-1 [6], 9.7 µM. The IC50 in series [7] was 15.4 µM; in the series with CHL-1 [8] it was 8 µM; in series [9], 19.4 µM; in [10], 13.1 µM; in [11], 28.4 µM; in [12], 15.9 µM.

For the compound `CN(C)CCN1C(=O)c2cccc3cc([N+](=O)[O-])cc(c23)C1=O` [MITONAFIDE], the IC50 in the series with UACC-903 [1] came out at 0.8 µM; in series [2], 1.5 µM; in the series on CHL-1 [3], 0.5 µM; in the series on UACC-903 [4], 11.4 µM; with UACC-903 [5] it was 0.5 µM; in the series on CHL-1 [6], 2.8 µM. The IC50 in series [7] was 0.6 µM; in the series with CHL-1 [8], 0.9 µM; in series [9], 3.8 µM; in [10], 11.1 µM; in series [11] it was 1.3 µM; in [12] it was 0.9 µM. The inhibition result in series [13] was “Active”. Also, the Activity in the series with NHDF [14] and in the series with NHDF [15] was less than 20% throughout.

Regarding `N=C(N)[Se]CCN1C(=O)c2cccc3cc([N+](=O)[O-])cc(c23)C1=O`, the 50% inhibitory concentration (IC50) in the series with UACC-903 [1] is 18.1 µM; in series [2], more than 50 µM; in the series on CHL-1 [3], 13.5 µM; with UACC-903 [4], more than 50 µM; with UACC-903 [5], 14 µM; in the series on CHL-1 [6], more than 50 µM. The IC50 in [7] was 39.6 µM; in the series on CHL-1 [8] it was 8.5 µM; in series [9], more than 50 µM; in series [10], more than 50 µM; in [11], 25.8 µM; in [12], more than 50 µM.

As to `O=C1c2cccc3cc([N+](=O)[O-])cc(c23)C(=O)N1CCN=C=[Se]`, the IC50 with UACC-903 [1] amounted to 14.4 µM; in [2] it was 21 µM; with CHL-1 [3] it was 11 µM; with UACC-903 [4], 21.6 µM; with UACC-903 [5] it was 15.9 µM; with CHL-1 [6] it was 15.3 µM. Besides, the IC50 in series [7] stood at 20.3 µM; with CHL-1 [8], 12.6 µM; in series [9] it was 24.8 µM; in [10], 21.6 µM; in [11] it was 24 µM; in [12] it was 19.9 µM.

In the case of `COc1cc([C@@H]2c3cc4c(cc3[C@@H](O[C@@H]3O[C@@H]5CO[C@@H](C)O[C@H]5[C@H](O)[C@H]3O)[C@H]3COC(=O)[C@H]23)OCO4)cc(OC)c1O`, the inhibition result in [13] was “Active”.

As to `O=C1c2cccc3cccc(c23)C(=O)N1CCN=C=[Se]`, the IC50 in the series with UACC-903 [1] turned out to be 5.5 µM; in series [2], 7.8 µM; with CHL-1 [3], 7.6 µM; in the series with UACC-903 [4] it was 6.3 µM; with UACC-903 [5], 5.9 µM; in the series with CHL-1 [6] it was 6.3 µM. Besides, the IC50 was determined as 9.4 µM in series [7]; 6.8 µM with CHL-1 [8]; 9.7 µM in series [9]; 11 µM in series [10]; 8 µM in series [11]; 10.7 µM in [12].

Consider `CCCS(=O)(=O)Nc1ccc(F)c(C(=O)c2c[nH]c3ncc(-c4ccc(Cl)cc4)cc23)c1F` [VEMURAFENIB], for which the IC50 in the series on UACC-903 [1] was 12.3 µM; in series [2], 2.05 µM; in the series with CHL-1 [3], 12.7 µM; with UACC-903 [4], more than 50 µM; with UACC-903 [5], 2.7 µM; with CHL-1 [6] it was more than 50 µM. In addition, the half-maximal inhibitory concentration (IC50) in [7] is 2 µM; in the series on CHL-1 [8], 20 µM; in series [9], more than 50 µM; in series [10], more than 50 µM; in series [11] it was 0.5 µM; in series [12], 7.6 µM.
